The record followed here is ChEMBL document CHEMBL1157900, “Bivalent 5,8,9,13b-tetrahydro-6H-isoquino[1,2-a]isoquinolines and -isoquinolinium salts: novel heterocyclic templates for butyrylcholinesterase inhibitors” (Bioorg Med Chem Lett, 2010).

Data set [1] deals with Acetylcholinesterase (Electrophorus electricus, UniProt O42275). As to the kind of experiment: Inhibition of Electric eel AChE after 2 mins by colorimetric Ellman assay. For orientation: Ellman's reagent forms a yellow product with free thiols.
Chain of Acetylcholinesterase (O42275 whole entry): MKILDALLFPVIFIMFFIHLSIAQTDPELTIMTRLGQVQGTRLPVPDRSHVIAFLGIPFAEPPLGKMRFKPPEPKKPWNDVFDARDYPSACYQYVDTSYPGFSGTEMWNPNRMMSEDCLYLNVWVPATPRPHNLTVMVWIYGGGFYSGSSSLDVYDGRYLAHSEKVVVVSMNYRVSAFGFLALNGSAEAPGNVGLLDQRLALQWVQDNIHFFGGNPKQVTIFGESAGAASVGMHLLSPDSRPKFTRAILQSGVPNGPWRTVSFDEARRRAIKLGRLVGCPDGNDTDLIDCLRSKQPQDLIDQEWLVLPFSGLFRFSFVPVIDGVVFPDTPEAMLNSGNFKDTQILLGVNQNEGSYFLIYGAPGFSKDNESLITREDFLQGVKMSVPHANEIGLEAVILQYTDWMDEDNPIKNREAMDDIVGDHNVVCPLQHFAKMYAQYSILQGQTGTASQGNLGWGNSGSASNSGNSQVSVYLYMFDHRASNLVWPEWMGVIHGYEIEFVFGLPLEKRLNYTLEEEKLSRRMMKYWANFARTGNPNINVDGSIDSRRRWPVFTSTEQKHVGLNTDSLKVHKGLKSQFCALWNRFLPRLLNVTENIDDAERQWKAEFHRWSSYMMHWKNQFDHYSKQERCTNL
Data set [2] has as its target Cholinesterase (Equus caballus, UniProt P81908). As to the kind of experiment: Inhibition of Equine serum BChE after 2 mins by colorimetric Ellman assay.
Data set [3] can be described thus: Selectivity ratio of IC50 for Electric eel AChE to IC50 for equine serum BChE.
Data set [4] is described as follows: Cytotoxicity against human U87MG cells assessed as cell viability after 24 hrs by MTT assay. The data set is classed as cell-based, U-87MG ATCC. The essentials: (§1)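 Photometric MTT cell-viability readout after compound exposure of human neuronal (SH-SY5Y) or glial (MG-U87) cells. CC50 reported as mean ± SD of at least three experiments, each run in triplicate.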
(In general: Tetrazolium assays rely on reduction of a dye to a coloured formazan, in cell work by metabolically active cells.)

The nature of data set [5]: Cytotoxicity against human SH-SY5Y cells assessed as cell viability after 24 hrs by MTT assay. The data set is classed as cell-based. In a few lines: as §1
In data set [6] the target is Cholinesterase (Equus caballus) (UniProt P81908). The data set is described as follows: Competitive inhibition of Equine serum BChE by Lineweaver-Burke plot. The essentials: (§2)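 Equine serum BChE. Substrate-velocity curves were recorded at various substrate concentrations, each at several fixed inhibitor concentrations. Data were plotted as reciprocal velocity against reciprocal substrate concentration (Lineweaver-Burk). Km was taken as the negative reciprocal of the x-intercept and Vmax as the reciprocal of the y-intercept, then compared across inhibitor concentrations.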
Chain of Cholinesterase (Equus caballus) (P81908 whole entry): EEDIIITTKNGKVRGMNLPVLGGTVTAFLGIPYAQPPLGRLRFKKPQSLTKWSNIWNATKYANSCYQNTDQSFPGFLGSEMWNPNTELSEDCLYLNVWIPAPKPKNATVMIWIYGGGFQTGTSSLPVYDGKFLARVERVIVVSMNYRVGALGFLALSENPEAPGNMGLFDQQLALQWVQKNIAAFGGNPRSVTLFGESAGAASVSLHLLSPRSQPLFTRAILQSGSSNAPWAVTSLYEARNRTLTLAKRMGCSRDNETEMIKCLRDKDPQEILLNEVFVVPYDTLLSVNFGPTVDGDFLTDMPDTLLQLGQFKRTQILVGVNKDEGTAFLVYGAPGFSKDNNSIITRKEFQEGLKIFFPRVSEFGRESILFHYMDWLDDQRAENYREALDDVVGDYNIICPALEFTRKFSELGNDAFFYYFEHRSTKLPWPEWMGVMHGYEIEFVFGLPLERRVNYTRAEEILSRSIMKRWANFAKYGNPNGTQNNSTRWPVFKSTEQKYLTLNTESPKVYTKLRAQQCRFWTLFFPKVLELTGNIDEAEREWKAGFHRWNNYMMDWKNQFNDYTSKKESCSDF

The target is the same in data set [7]. The data set is described as follows: Reversible inhibition of Equine serum BChE by Lineweaver-Burke plot. The essentials:
as §2

Active and inactive are the calls of the source. No cut-off for these calls is given here. Bounds are passed on as bounds.

Chain of Cholinesterase (P81908 whole entry): as above

Consider `C[N+]12CCc3ccccc3C1c1ccc(OCCCCOc3ccc4c(c3)CC[N+]3(C)CCc5ccccc5C43)cc1CC2` (centres undefined), for which the results for the IC50 in data set [1] (read-out: IC50) and in data set [2] (read-out: IC50) were 0.39 µM and 0.051 µM, respectively. For the same compound, the Ratio IC50 in data set [3] came to 8.8.
The term CC50 denotes the concentration at which the toxic effect on the cells reaches its halfway point. For `c1ccc2c(c1)CCN1CCc3cc(OCCCCCCOc4ccc5c(c4)CCN4CCc6ccccc6C54)ccc3C21` (centres undefined), the CC50 at 24 h came to 20.7 µM in data set [4] and 7.4 µM in data set [5]. The IC50 was 0.69 µM in data set [1] (read-out: IC50) and 0.014 µM in data set [2] (read-out: IC50). For the same compound, the Ratio IC50 in data set [3] came to 48.9. Also, the inhibition entry in data set [6] and in data set [7] was “Active” in each case.
`c1ccc2c(c1)CCN1CCc3cc(OCCCCOc4ccc5c(c4)CCN4CCc6ccccc6C54)ccc3C21` (centres undefined): the 50% cytotoxic concentration (CC50) at 24 h in data set [4] turned out to be 19.5 µM; in data set [5], 6.35 µM. Besides, the IC50 amounted to 1.1 µM in data set [1] (read-out: IC50) and 0.017 µM in data set [2] (read-out: IC50). Further, the Ratio IC50 in data set [3] amounted to 76.2.
For `c1ccc2c(c1)CCN1CCc3cc(OCCCOc4ccc5c(c4)CCN4CCc6ccccc6C54)ccc3C21` (centres undefined), in that order: 26.9 µM, 8.94 µM, 4.5 µM, 0.15 µM and 30.8.
Consider `C[N+]12CCc3ccccc3C1c1ccc(OCCCOc3ccc4c(c3)CC[N+]3(C)CCc5ccccc5C43)cc1CC2` (centres undefined), for which the IC50 was 0.45 µM in data set [1] (read-out: IC50) and 0.16 µM in data set [2] (read-out: IC50).
In the case of `COc1ccc2c(c1)CC[N+]1(C)CCc3ccccc3C21` (centres undefined), the IC50 turned out to be 8.8 µM in data set [1] (read-out: IC50) and 6.4 µM in data set [2] (read-out: IC50). Besides, the Ratio IC50 in data set [3] came to 1.4.
For `c1ccc2c(c1)CCN1CCc3cc(OCCCCCCCCOc4ccc5c(c4)CCN4CCc6ccccc6C54)ccc3C21` (centres undefined), the CC50 at 24 h in data set [4] worked out at 42 µM; in data set [5] it was 19.2 µM. Besides, the IC50 in data set [1] (read-out: IC50) is 1.2 µM; in data set [2] (read-out: IC50) it was 0.68 µM. The Ratio IC50 in data set [3] was 3.
Take `C[N+]12CCc3ccccc3C1c1ccc(OCCCCCOc3ccc4c(c3)CC[N+]3(C)CCc5ccccc5C43)cc1CC2` (centres undefined): the IC50 came to 0.28 µM in data set [1] (read-out: IC50) and 0.047 µM in data set [2] (read-out: IC50). In data set [3], the Ratio IC50 turned out to be 5.9.
On to `CN1CCc2ccccc2Cc2ccc(OCCCCCCCCOc3ccc4c(c3)CCN(C)CCc3ccccc3C4)cc2CC1`, for which the results for the IC50 in data set [1] (read-out: IC50) and in data set [2] (read-out: IC50) were 2 µM and 0.21 µM, respectively. For the same compound, the Ratio IC50 in data set [3] turned out to be 9.9.
With `C[N+]12CCc3ccccc3C1c1ccc(OCCCCCCCCOc3ccc4c(c3)CC[N+]3(C)CCc5ccccc5C43)cc1CC2` (centres undefined), the IC50 is 0.28 µM in data set [1] (read-out: IC50) and 0.11 µM in data set [2] (read-out: IC50). The Ratio IC50 in data set [3] was found to be 2.5.
With `CN1CCc2ccccc2Cc2ccc(OCCCOc3ccc4c(c3)CCN(C)CCc3ccccc3C4)cc2CC1`, the values for the IC50 in data set [1] (read-out: IC50) and in data set [2] (read-out: IC50) were 4.8 µM and 0.14 µM, respectively. Also, the Ratio IC50 in data set [3] was found to be 34.
In the case of `C[N+]12CCc3ccccc3C1c1ccc(OCCCCCCCCCCCCOc3ccc4c(c3)CC[N+]3(C)CCc5ccccc5C43)cc1CC2` (centres undefined), the IC50 in data set [1] (read-out: IC50) was 0.12 µM; in data set [2] (read-out: IC50) it was 0.036 µM; in data set [2] (read-out: pIC50 (converted)), 0.0353 µM. The Ratio IC50 in data set [3] turned out to be 3.4.
Regarding `COc1ccc2c(c1)CCN(C)CCc1ccccc1C2`, the IC50 in data set [1] (read-out: IC50) and in data set [2] (read-out: IC50) was more than 10000 µM each time.
Take `c1ccc2c(c1)CCN1CCc3cc(OCCCCCOc4ccc5c(c4)CCN4CCc6ccccc6C54)ccc3C21` (centres undefined): in data set [4], the CC50 at 24 h was determined as 8.7 µM. In addition, the IC50 is 0.65 µM in data set [1] (read-out: IC50), 0.308 µM in data set [1] (read-out: pIC50 (converted)) and 0.017 µM in data set [2] (read-out: IC50). Moreover, the Ratio IC50 in data set [3] was found to be 38.3.
`c1ccc2c(c1)CCN1CCc3cc(OCCCCCCCCCCCCOc4ccc5c(c4)CCN4CCc6ccccc6C54)ccc3C21` (centres undefined): in data set [4], the CC50 at 24 h stood at 46.6 µM. Further, the IC50 was determined as 4.1 µM in data set [1] (read-out: IC50) and 0.92 µM in data set [2] (read-out: IC50). In addition, the Ratio IC50 in data set [3] came out at 4.2.
Regarding `C[N+]12CCc3ccccc3C1c1ccc(OCCCCCCOc3ccc4c(c3)CC[N+]3(C)CCc5ccccc5C43)cc1CC2` (centres undefined), the IC50 in data set [1] (read-out: IC50) came out at 0.15 µM; in data set [2] (read-out: IC50) it was 0.027 µM. Moreover, the Ratio IC50 in data set [3] stood at 5.6.
As to `COc1ccc2c(c1)CCN1CCc3ccccc3C21` (centres undefined), the CC50 at 24 h in data set [4] worked out at 775 µM; in data set [5], 171 µM. Also, the IC50 in data set [1] (read-out: IC50) and in data set [2] (read-out: IC50) was more than 10000 µM throughout.
